Source: PubChem BioAssay (Sanford-Burnham Center for Chemical Genomics)
This is a sample that favours compounds with a hit; in the whole collection about 1.2% have one here.
HKDC1 inh: inhibitors of human hexokinase HKDC1. Q2TB90. recombinant HKDC1, G6PDH/diaphorase resazurin coupled fluorescence. inhibition, % at 20 µM. hit rate 0.16% among 340,000. AID 493160;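 active = inhibition above about 35% when tested at 20 µM, limit read from the data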;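 note: plate controls were DMSO wells with enzyme for no effect and DMSO wells lacking enzyme for full effect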
Target sequence (Q2TB90 whole entry, looked up): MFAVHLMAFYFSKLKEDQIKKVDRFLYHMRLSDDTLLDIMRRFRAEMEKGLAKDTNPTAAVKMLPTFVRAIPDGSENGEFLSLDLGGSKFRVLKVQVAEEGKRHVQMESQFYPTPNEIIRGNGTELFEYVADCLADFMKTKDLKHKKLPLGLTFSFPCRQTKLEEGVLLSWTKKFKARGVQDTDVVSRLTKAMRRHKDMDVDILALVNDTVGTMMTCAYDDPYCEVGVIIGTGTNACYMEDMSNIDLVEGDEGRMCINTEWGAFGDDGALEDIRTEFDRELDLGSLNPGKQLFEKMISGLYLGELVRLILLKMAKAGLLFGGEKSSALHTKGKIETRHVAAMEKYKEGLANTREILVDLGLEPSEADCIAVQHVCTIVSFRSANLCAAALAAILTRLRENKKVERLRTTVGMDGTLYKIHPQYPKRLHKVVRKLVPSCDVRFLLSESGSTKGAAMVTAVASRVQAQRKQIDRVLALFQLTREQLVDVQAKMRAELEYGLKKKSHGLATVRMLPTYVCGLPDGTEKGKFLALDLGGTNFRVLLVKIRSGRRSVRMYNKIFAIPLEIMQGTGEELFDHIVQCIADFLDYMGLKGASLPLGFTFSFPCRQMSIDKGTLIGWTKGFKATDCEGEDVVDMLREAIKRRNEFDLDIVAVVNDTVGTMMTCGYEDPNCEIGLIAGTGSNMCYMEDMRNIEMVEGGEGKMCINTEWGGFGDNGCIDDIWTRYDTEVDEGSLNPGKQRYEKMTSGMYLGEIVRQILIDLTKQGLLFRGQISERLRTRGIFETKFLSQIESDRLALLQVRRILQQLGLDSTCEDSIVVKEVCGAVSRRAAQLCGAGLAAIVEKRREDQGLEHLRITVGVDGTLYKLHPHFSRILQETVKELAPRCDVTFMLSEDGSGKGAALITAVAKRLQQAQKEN
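test system = in-house recombinant HK5 (HKDC1) enzyme | amount = HKDC1 at 5 µg/mL | control set = DMSO-enzyme wells negative, buffer-substituted wells positive | compound = one dose of 20 µM, 1% DMSO | schedule = reaction time 90 min, room temperature, protected from light | technique = resorufin fluorescence at 613 nm | reagent = glucose with 1 mM ATP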
Diaph act CS: activates diaphorase or chemically reduces, flagging diaphorase assay artifacts; Diaphorase/resazurin coupled assay, resorufin fluorescence, 16 min; stronger effect = higher value; 1 = vehicle wells, 0 = NADH-free wells; activation factor at 20 µM; hit rate 0.005% among 190,000;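 active = diaphorase activity raised at least twofold by the compound at 20 µM; inactive = activation factor below 2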
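Test system: Clostridium kluyveri diaphorase, purified enzyme; input: enzyme 0.07 U/mL final; buffer or medium: 50 mM HEPES pH 7.4 with 4.542 mM MgCl2, 0.005% Tween 20; also added: 0.114 mM NADH and 0.1 mM resazurin, final amounts; schedule: 16 min enzyme reaction, ambient temperature; technique: fluorescence of resorufin, 544 nm excitation, 590 nm emission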
Diaph inh CS: inhibits diaphorase or chemically oxidizes, flagging diaphorase assay artifacts. diaphorase resazurin-to-resorufin fluorescence, NADH, 16 min; bacterial (C. kluyveri) enzyme, not human. inhibition, % at 20 µM. hit rate 0.69% among 190,000;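 active = primary screen inhibition at 20 µM above a set limit, cut at about 50% in these data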;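 note: plate controls were DMSO with full reaction for no effect and wells lacking NADH for full effect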
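Test system: Clostridium kluyveri diaphorase enzyme / Quantity: diaphorase at 0.14 U/mL in enzyme working solution / Incubation: 16-min room-temperature incubation before reading / Benchmarks: NADH-free wells as positive control, DMSO-only neutral wells / Signal: resorufin fluorescence 544/590 nm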
G6PDH counter: inhibits Leuconostoc G6PDH, flagging false hits in G6PDH-based assays. Purified L. mesenteroides G6PDH, diaphorase/resazurin coupled fluorescence, 45 min. inhibition, % at 5 µM. hit rate 0.12% among 200,000; in the data active = inhibition above about 50%
PfG6PD inh: PfG6PD (Plasmodium falciparum) enzyme inhibition. PfGluPho enzyme, NADPH resazurin-diaphorase fluorescence. inhibition, % at 20 µM. hit rate 0.78% among 350,000;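 active = inhibition reaching at least a set limit at 20 µM in the primary screen, cut at about 59% in these data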;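 note: 0% = DMSO wells with substrate and 100% = DMSO wells lacking glucose-6-phosphate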
PfGluPho conf: PfG6PD inhibition, single-dose confirmed | shares compounds with PfG6PD inh | recombinant PfGluPho, NADPH-diaphorase-resazurin fluorescence | hit rate 34% among 2,400 | AID 504753 | inhibition, % at 20 µM;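 active = inhibition of at least 50% at 20 µM in any single replicate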;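 note: 0% = DMSO with substrate and 100% = DMSO lacking glucose-6-phosphate substrate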
Diaphorase 10uM: counter-screen for P. falciparum G6PD inhibitors: diaphorase inhibitors, oxidizers; hit rate 39% among 820; diaphorase-coupled resazurin reduction, fluorescence, NADPH 10 uM; shares compounds with PfG6PD inh; inhibition, % at 20 µM;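 active = average inhibition reaching 50% or more with the compound at 20 µM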;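 note: resorufin red fluorescence formed as diaphorase reduces resazurin using NADPH; 0% = DMSO with enzyme and 100% = DMSO without enzyme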
Diaphorase 30uM: inhibits diaphorase or oxidizes, flagging false PfG6PD hits; inhibition, % at 20 µM; hit rate 29% among 820; AID 504863; Diaphorase/resazurin coupled assay, resorufin fluorescence, 30 uM NADPH; shares compounds with PfG6PD inh;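 active = inhibition averaging 50% or more, tested at 20 µM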;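 note: 0% = DMSO with enzyme and 100% = DMSO wells lacking diaphorase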
Starred values were filed as active, the others as inactive; . = no result shown.

SMILES | HKDC1 inh | Diaph act CS | Diaph inh CS | G6PDH counter | PfG6PD inh | PfGluPho conf | others
COc1ccccc1NS(=O)(=O)c1cc(NC(=O)Nc2ccccc2)ccc1N1CCCCC1 | -8 | 0.8 | 23 | 0 | 11 | .
CSc1nnc(NC(=O)c2ccc3c(c2)OCO3)s1 | -2 | . | . | . | 96* | 74* | Diaphorase 10uM=49;Diaphorase 30uM=48
COc1ccc([N+](=O)[O-])cc1COc1cc(C)cc2oc(=O)cc(-c3ccccc3)c12 | 5 | 0.9 | 10 | 4 | 86* | 28
COc1cccc(-c2nnc3sc(-c4ccccc4)nn23)c1 | 1 | 0.8 | 18 | 13 | -3 | .
COc1cc(C(=O)Oc2cc(C)cc(C)c2)cc(OC)c1OC | 2 | 0.8 | 20 | 8 | -10 | .
Cc1ccc(-c2nc3ccc([N+](=O)[O-])cc3[nH]2)cc1 | 0 | 0.9 | 9 | -6 | 99* | 38
CCCCCC(=O)N1C[C@@H](n2cc(C3CC3)nn2)[C@H](O)C[C@@H]1c1ccc(C)cc1 | . | . | . | . | -2 | .
Cc1nn(C)c(=O)n1-c1ccccc1 | -8 | 0.9 | 9 | 1 | 7 | .
CCOc1ccccc1N1CSC2=C(C#N)C(c3c(OC)ccc4ccccc34)CC(=O)N2C1 (configuration not stated) | 23 | 0.3 | 67* | 42 | 74* | 31
CC(=O)Cc1cc(O)c2ccccc2c1OC(=O)c1ccccc1 | 2 | 0.7 | 28 | 34 | 66* | 6
Cc1ccccc1OCC(=O)N/N=C/c1cccc(Oc2ccc([N+](=O)[O-])cc2[N+](=O)[O-])c1 | 11 | 0.6 | 38 | -41 | 127* | 93* | Diaphorase 10uM=87*;Diaphorase 30uM=71*
COc1ccc(CCCC(=O)N/N=C/c2ccccc2OC)cc1 | 3 | 0.9 | 14 | -1 | 98* | 67* | Diaphorase 10uM=70*;Diaphorase 30uM=57*
O=C(Nc1ccc(Br)cc1)c1cc([N+](=O)[O-])cc([N+](=O)[O-])c1 | 9 | . | . | . | 8 | .
O=c1[nH]nc(CNc2ccc(O)cc2)c2ccccc12 | 15 | 0.7 | 28 | 9 | 59* | 48* | Diaphorase 10uM=1;Diaphorase 30uM=6
CC(=O)Nc1ccc(S(=O)(=O)N2CCC(C(=O)NCCC(=O)NCc3ccccc3)CC2)cc1 | 0 | . | . | . | 9 | .
C/C(Cn1nnc([N+](=O)[O-])n1)=N\NC(=O)c1ccc(O)cc1O | 8 | 0.8 | 18 | 8 | 49 | 67* | Diaphorase 10uM=23;Diaphorase 30uM=31
COc1ccc2c(c1)c(C(=O)N/N=C/c1cccc(O)c1)c(C)n2C | -11 | 0.8 | 16 | 4 | 21 | .
COC(=O)c1sc(NC(=O)c2cc(-c3ccccc3)nc3ccccc23)c(C#N)c1C | -4 | 0.9 | 12 | -8 | 65* | 43
CC(C)C(Cl)=NOC(=O)Nc1ccc(S(N)(=O)=O)cc1 | -1 | . | . | . | 17 | .
COc1ccc([C@H]2C[C@@H](n3cc(C4CC4)nn3)[C@H](O)CN2CC2CCCCC2)cc1 | . | . | . | . | 12 | .
Cc1ccc(-c2nc(N)s[n+]2-c2ccccc2)cc1 | -6 | 0.7 | 27 | 7 | 110* | 56* | Diaphorase 10uM=-35;Diaphorase 30uM=-23
Cc1ccc(/C=N/Nc2cc(C)nc(N3CCOCC3)n2)cc1 | 4 | . | . | . | 11 | .
C[C@@H]1CCCCO[C@@H](CN(C)C(=O)CCCN(C)C)[C@@H](C)CN([C@H](C)CO)C(=O)c2cc(NC(=O)CCC(F)(F)F)ccc2O1 | . | . | . | . | -20 | .
COc1ccc(CNC(=O)C(OC(=O)c2ccco2)c2ccc(F)cc2)cc1 (configuration not stated) | -5 | . | . | . | 6 | .
COc1ncnc2c1ncn2CCCNCc1ccc(C)o1 | . | . | . | . | -2 | .
SMILES | HKDC1 inh | Diaph act CS | Diaph inh CS | G6PDH counter | PfG6PD inh | PfGluPho conf | others
COc1ccc(NS(=O)(=O)c2ccc(N3CCCC3)c(NC(=S)Nc3ccc(SC(F)F)cc3)c2)cc1 | -16 | 0.9 | 6 | -14 | 69* | 37
CCN1C(c2ccc(F)cc2)=CS/C1=C(/C#N)c1nnc2n1-c1ccccc1SC2 | . | . | . | . | 5 | .
COc1cccc(CNC(=O)c2ccc(S(=O)(=O)N3CCCCC3)cc2)c1 | . | . | . | . | 12 | .
N#C/C(C(=O)Nc1ccc(Cl)cc1)=C(/S)Nc1ccccc1 | 10 | . | . | . | 95* | 83* | Diaphorase 10uM=-18;Diaphorase 30uM=-3
Cc1cc(C)c2c(N)c(C(=O)N3CCCCCC3)sc2n1 | 0 | 0.9 | 6 | 0 | 70* | 1
CCOc1ccccc1NC(=O)CCCc1nc2ccccc2c(=O)[nH]1 | -10 | 0.9 | 7 | -3 | 67* | 53* | Diaphorase 10uM=39;Diaphorase 30uM=36
Nc1cc2nc3ccccc3oc-2cc1=O | 26 | . | . | . | 74* | 19
CC(=O)N1c2ccc3ccccc3c2C2C=CCC2C1c1ccc(Br)cc1 (configuration not stated) | . | 0.7 | 26 | 9 | . | .
Cc1ccc(NC(=O)Cn2sc3nc(C)cc(C)c3c2=O)c(Cl)c1 | 3 | . | . | . | 100* | 76* | Diaphorase 10uM=-34;Diaphorase 30uM=-18
